Measurements as given in ChEMBL document CHEMBL1138464, “Synthesis, conformation, and biological characterization of a sugar derivative of morphine that is a potent, long-lasting, and nontolerant antinociceptive” (J Med Chem, 2009).
The source made the active and inactive calls.

Tests used:
Rattus norvegicus [1] = test: Antinociceptive activity in Sprague-Dawley rat at 5 mg/kg, ip after 15 mins by tail flick test; type: functional; conditions: route intraperitoneal
Summary of the method: (§1)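 Male Sprague-Dawley rats, housed singly at 21 °C on a 12 h light-dark cycle, tested in the light phase. Drug given ip in saline (100-500 µL). Tail flick: radiant heat from a 300 W bulb focused on the tail tip, withdrawal latency recorded. Pre-drug responders above 75% of cut-off excluded. Testing was blinded. Results are %MPE at 15 and 30 min and duration (h), mean of 12 animals, Mann-Whitney U-test.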

Rattus norvegicus [2] = test: Antinociceptive activity in Sprague-Dawley rat at 5 mg/kg, ip after 30 mins by tail flick test; type: functional; conditions: for MPE: route intraperitoneal; summary of the method: as §1
Rattus norvegicus [3] = test: Antinociceptive activity in Sprague-Dawley rat assessed as duration of antinociception at 5 mg/kg, ip by tail flick test; type: functional; conditions: route intraperitoneal; summary of the method: as §1
Rattus norvegicus [4] = test: Antinociceptive activity in Sprague-Dawley rat assessed as effect on mechanical nociceptive threshold at 1 to 5 mg/kg, ip after 30 mins by paw pressure test; type: functional, organism-based
Summary of the method: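 Male Sprague-Dawley rats, drug given ip in saline. Paw pressure test run before tail flick in each animal. Operator blinded to treatment. Rats with pre-drug responses above 75% of cut-off excluded. Read-out taken 30 min post-injection. Statistics by Mann-Whitney U-test.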

[5] = target: Mu-type opioid receptor (Rattus norvegicus) (UniProt P33535); conditions: HEK293
Rattus norvegicus [6] = test: Antinociceptive activity in Sprague-Dawley rat at 1 mg/kg, ip after 30 mins by tail flick test; type: functional; conditions: for MPE: route intraperitoneal; summary of the method: as §1
Rattus norvegicus [7] = test: Toxicity in Sprague-Dawley rat assessed as depression of mean arterial blood pressure at 1 mg/kg, iv administered for 60 secs measured for 30 mins; type: organism-based; set-up: dose 1 mg/kg, route intravenous; conditions: in vivo, 0.5 h
Summary of the method: (§2)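 Male Sprague-Dawley rats (250-300 g) under urethane anaesthesia (1.25 g/kg ip), kept at 37 °C, tracheotomised, with carotid and jugular cannulae. After ≥1 h stabilisation and a saline infusion, drug was given iv in saline over 60 ± 20 s. MAP, SAP, DAP and HR recorded for 30 min as % change from time zero. Student's t test and Newman-Keuls.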

Rattus norvegicus [8] = test: Toxicity in Sprague-Dawley rat assessed as depression of mean arterial blood pressure at 5 mg/kg, iv administered for 60 secs measured for 30 mins; type: organism-based; set-up: dose 5 mg/kg, route intravenous; conditions: in vivo, 0.5 h; summary of the method: as §2
Rattus norvegicus [9] = test: Toxicity in Sprague-Dawley rat assessed as depression of heart rate at 5 mg/kg, iv administered for 60 secs measured for 30 mins; type: organism-based; set-up: dose 5 mg/kg, route intravenous; conditions: in vivo, 0.5 h; summary of the method: as §2
Rattus norvegicus [10] = test: Antinociceptive activity in Sprague-Dawley rat at 1 mg/kg, ip after 15 mins by tail flick test; type: functional; conditions: route intraperitoneal; summary of the method: as §1
Rattus norvegicus [11] = test: Antinociceptive activity in Sprague-Dawley rat at 0.5 mg/kg, ip after 15 mins by tail flick test; type: functional; conditions: route intraperitoneal; summary of the method: as §1
Rattus norvegicus [12] = test: Antinociceptive activity in Sprague-Dawley rat at 0.2 mg/kg, ip after 15 mins by tail flick test; type: functional; conditions: route intraperitoneal; summary of the method: as §1
Rattus norvegicus [13] = test: Antinociceptive activity in Sprague-Dawley rat at 0.1 mg/kg, ip after 15 mins by tail flick test; type: functional; conditions: route intraperitoneal; summary of the method: as §1
Rattus norvegicus [14] = test: Antinociceptive activity in Sprague-Dawley rat at 0.05 mg/kg, ip after 15 mins by tail flick test; type: functional; conditions: route intraperitoneal; summary of the method: as §1
Rattus norvegicus [15] = test: Antinociceptive activity in Sprague-Dawley rat at 0.02 mg/kg, ip after 15 mins by tail flick test; type: functional; conditions: route intraperitoneal; summary of the method: as §1
Rattus norvegicus [16] = test: Antinociceptive activity in Sprague-Dawley rat at 0.5 mg/kg, ip after 30 mins by tail flick test; type: functional; conditions: route intraperitoneal; summary of the method: as §1
Rattus norvegicus [17] = test: Antinociceptive activity in Sprague-Dawley rat at 0.2 mg/kg, ip after 30 mins by tail flick test; type: functional; conditions: route intraperitoneal; summary of the method: as §1
Rattus norvegicus [18] = test: Antinociceptive activity in Sprague-Dawley rat at 0.1 mg/kg, ip after 30 mins by tail flick test; type: functional; conditions: route intraperitoneal; summary of the method: as §1
Rattus norvegicus [19] = test: Antinociceptive activity in Sprague-Dawley rat at 0.05 mg/kg, ip after 30 mins by tail flick test; type: functional; conditions: route intraperitoneal; summary of the method: as §1
Rattus norvegicus [20] = test: Antinociceptive activity in Sprague-Dawley rat at 0.02 mg/kg, ip after 30 mins by tail flick test; type: functional; conditions: route intraperitoneal; summary of the method: as §1
Rattus norvegicus [21] = test: Antinociceptive activity in Sprague-Dawley rat at 0.01 mg/kg, ip after 30 mins by tail flick test; type: functional; conditions: route intraperitoneal; summary of the method: as §1
Rattus norvegicus [22] = test: Antinociceptive activity in ip dosed Sprague-Dawley rat at after 30 mins by tail flick test; type: functional, organism-based; summary of the method: as §1
Rattus norvegicus [23] = test: Antinociceptive activity in Sprague-Dawley rat assessed as duration of antinociception at 1 mg/kg, ip by tail flick test; type: functional; conditions: route intraperitoneal; summary of the method: as §1
Rattus norvegicus [24] = test: Antinociceptive activity in Sprague-Dawley rat assessed as duration of antinociception at 0.5 mg/kg, ip by tail flick test; type: functional; conditions: route intraperitoneal; summary of the method: as §1
Rattus norvegicus [25] = test: Antinociceptive activity in Sprague-Dawley rat assessed as duration of antinociception at 0.2 mg/kg, ip by tail flick test; type: functional; conditions: route intraperitoneal; summary of the method: as §1
Rattus norvegicus [26] = test: Antinociceptive activity in Sprague-Dawley rat assessed as duration of antinociception at 0.1 mg/kg, ip by tail flick test; type: functional; conditions: route intraperitoneal; summary of the method: as §1
Rattus norvegicus [27] = test: Antinociceptive activity in Sprague-Dawley rat assessed as duration of antinociception at 0.05 mg/kg, ip by tail flick test; type: functional; conditions: route intraperitoneal; summary of the method: as §1
Rattus norvegicus [28] = test: Antinociceptive activity in Sprague-Dawley rat at 0.1 mg/kg, ip administered once daily for 9 days measured daily after 30 mins by tail flick test; type: functional; conditions: route intraperitoneal
Summary of the method: (§3)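 Separate groups of male Sprague-Dawley rats (250-300 g) dosed ip once daily for 9 consecutive days. Tail flick latency (radiant heat to tail tip) measured daily 30 min after each injection. Response expressed as %MPE.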

Rattus norvegicus [29] = test: Antinociceptive activity in Sprague-Dawley rat at 0.05 mg/kg, ip administered once daily for 9 days measured daily after 30 mins by tail flick test; type: functional; conditions: route intraperitoneal; summary of the method: as §3
Rattus norvegicus [30] = organism: Rattus norvegicus; test: Toxicity in Sprague-Dawley rat assessed as body weight loss; type: organism-based; conditions: in vivo
Rattus norvegicus [31] = test: Antinociceptive activity in Sprague-Dawley rat assessed as duration of antinociception at 0.02 mg/kg, ip by tail flick test; type: functional; conditions: route intraperitoneal; summary of the method: as §1
Rattus norvegicus [32] = test: Antinociceptive activity in Sprague-Dawley rat assessed as duration of antinociception at 0.01 mg/kg, ip by tail flick test; type: functional; conditions: route intraperitoneal; summary of the method: as §1
Rattus norvegicus [33] = test: Antinociceptive activity in Sprague-Dawley rat at 0.01 to 5 mg/kg, ip by tail flick test in presence of naloxone; type: functional, organism-based
Summary of the method: (§4)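 Antinociception in male Sprague-Dawley rats given drug ip in saline and measured by tail flick or paw pressure. Reversal tested with naloxone, stated as 5 mg/kg ip in the table footnote and as 0.1 mg/kg in the text.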

Rattus norvegicus [34] = test: Antinociceptive activity in Sprague-Dawley rat assessed as effect on mechanical nociceptive threshold at 1 to 5 mg/kg, ip by paw pressure test in presence of naloxone; type: functional, organism-based; summary of the method: as §4
Rattus norvegicus [35] = test: Toxicity in Sprague-Dawley rat assessed as depression of heart rate at 1 mg/kg, iv administered for 60 secs measured for 30 mins; type: organism-based; set-up: dose 1 mg/kg, route intravenous; conditions: in vivo, 0.5 h; summary of the method: as §2
Rattus norvegicus [36] = test: Antinociceptive activity in Sprague-Dawley rat at 5 mg/kg, ip administered once daily for 9 days measured daily after 30 mins by tail flick test; type: functional; conditions: route intraperitoneal; summary of the method: as §3
Rattus norvegicus [37] = test: Antinociceptive activity in Sprague-Dawley rat at 1 mg/kg, ip administered once daily for 9 days measured daily after 30 mins by tail flick test; type: functional; conditions: route intraperitoneal; summary of the method: as §3

Chain of Mu-type opioid receptor (Rattus norvegicus) (P33535 whole entry): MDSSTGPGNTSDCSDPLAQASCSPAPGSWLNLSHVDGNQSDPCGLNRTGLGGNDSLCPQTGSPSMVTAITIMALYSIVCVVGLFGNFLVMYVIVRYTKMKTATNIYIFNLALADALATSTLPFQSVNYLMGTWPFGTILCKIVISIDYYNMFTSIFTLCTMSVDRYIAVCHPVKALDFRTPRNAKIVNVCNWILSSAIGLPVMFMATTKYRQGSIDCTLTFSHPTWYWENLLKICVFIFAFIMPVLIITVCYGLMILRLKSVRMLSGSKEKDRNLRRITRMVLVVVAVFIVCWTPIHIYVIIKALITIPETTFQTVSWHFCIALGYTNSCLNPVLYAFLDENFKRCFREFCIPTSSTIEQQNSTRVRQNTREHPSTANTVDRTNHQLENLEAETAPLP

Work on `CN1CC[C@]23c4c5ccc(O)c4O[C@H]2[C@@H](O)C=C[C@H]3[C@H]1C5.CN1CC[C@]23c4c5ccc(O)c4O[C@H]2[C@@H](O)C=C[C@H]3[C@H]1C5.O=S(=O)(O)O` yielded an MPE (Rattus norvegicus [1]) of 45%, an MPE (Rattus norvegicus [2]) of 72% and a Time (Rattus norvegicus [3]) of 2.5 h.
With `CN1CC[C@]23c4c5ccc(O)c4O[C@H]2[C@@H](O)C=C[C@H]3[C@H]1C5` the Activity (Rattus norvegicus [4]) was “Active”, the KiH [5] was 2.5 nM and the KiL [5] was 113 nM.
For `CN1CC[C@]23c4c5ccc(O)c4O[C@H]2[C@@H](O[C@@H]2O[C@H](C(=O)O)[C@@H](O)[C@H](O)[C@H]2O)C=C[C@H]3[C@H]1C5`, the Activity (Rattus norvegicus [2]) was “Active”, the Activity (Rattus norvegicus [6]) was “Active” and the Activity (Rattus norvegicus [4]) was “Active”.
With `CN1CC[C@]23c4c5ccc(O)c4O[C@H]2[C@@H](O)C=C[C@H]3[C@H]1C5` [MORPHINE] the MPE (Rattus norvegicus [6]) was 35%, the Activity (Rattus norvegicus [7]) was “Non-toxic” and the Activity (Rattus norvegicus [8]) was “Toxic”. The Activity (Rattus norvegicus [9]) was “Toxic”.
In the case of `CN1CC[C@]23c4c5ccc(O)c4O[C@H]2[C@@H](O[C@H]2O[C@H](CO)[C@@H](O)[C@H](O)[C@@H]2O)C=C[C@H]3[C@H]1C5`, the MPE (Rattus norvegicus [1]) is reported as 83%, the MPE (Rattus norvegicus [10]) is reported as 56% and the MPE (Rattus norvegicus [11]) is reported as 54%. For the same compound, the MPE (Rattus norvegicus [12]) was 57%, the MPE (Rattus norvegicus [13]) was 50% and the MPE (Rattus norvegicus [14]) was 56%. For the same compound, the MPE (Rattus norvegicus [15]) was 19%, the MPE (Rattus norvegicus [2]) was 100% and the MPE (Rattus norvegicus [6]) was 100%. The MPE (Rattus norvegicus [16]) was 100%, the MPE (Rattus norvegicus [17]) was 100% and the MPE (Rattus norvegicus [18]) was 100%. It also gave an MPE (Rattus norvegicus [19]) of 84%, an MPE (Rattus norvegicus [20]) of 51% and an MPE (Rattus norvegicus [21]) of 22%. It also gave an IC50 (Rattus norvegicus [22]) of 0.02 mg/kg, a Time (Rattus norvegicus [3]) of 5 h and a Time (Rattus norvegicus [23]) of 5 h. For the same compound, the Time (Rattus norvegicus [24]) was 5 h, the Time (Rattus norvegicus [25]) was 5 h and the Time (Rattus norvegicus [26]) was 5 h. For the same compound, the Time (Rattus norvegicus [27]) was 5 h, the Activity (Rattus norvegicus [28]) was 100% and the MPE (Rattus norvegicus [29]) was 55%. The Activity (Rattus norvegicus [30]) was “Non-toxic”, the Time (Rattus norvegicus [31]) was 3.5 h and the Time (Rattus norvegicus [32]) was 2 h. The Activity (Rattus norvegicus [33]) was “inactive”, the Activity (Rattus norvegicus [4]) was “Active” and the Activity (Rattus norvegicus [34]) was “inactive”. The Activity (Rattus norvegicus [7]) was “Non-toxic”, the Activity (Rattus norvegicus [35]) was “Non-toxic” and the MPE (Rattus norvegicus [36]) was 100%. For the same compound, the MPE (Rattus norvegicus [37]) was 100%, the KiH [5] was 1.7 nM and the KiL [5] was 55 nM.
